Measurements published in paper PMC2761948 (Journal of medicinal chemistry, 2009).
pIC50: −log10 of the molar value.

Experiments:
[1] = tested on: focal adhesion kinase (FAK); assay: FAK immunostaining and Western blotting; format: cell-based, mouse; conditions: 1 h; for FAK degradation (Western blotting): 4T1 cells
Procedure, shortened: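 4T1 cells treated for 1 h with test compound or DMSO. For focal adhesion sites, cells were fixed and immunostained with anti-FAK antibody (2.5 μM test compound, 5 μM comparator). For FAK stability, each agent was given at 5 μM and cell lysates were immunoblotted with anti-FAK monoclonal antibody.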

4T1 cells [2] = assay: Migration assay; format: cell-based, mouse
Procedure, shortened: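 Trypsinised 4T1 cells (5 × 10^4) in 0.2% FBS RPMI with test compound were placed in Transwell inserts (12-μm pore polycarbonate) for 30 min at 37 °C. Inserts then moved to wells with 10% FBS RPMI for 24 h. Migrated and non-migrated cells were crystal violet-stained and methanol-solubilised separately; A570 read. Background-corrected % migration normalised to vehicle; mean ± SD, n = 3.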

4T1 cells [3] = assay: F-actin immunostaining; format: cell-based, mouse; conditions: 4-h exposure
Procedure, shortened: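 Cells grown overnight on coverslips, then exposed to test compound for 4 h in 2% FBS RPMI 1640. They were fixed in 3.7% formaldehyde, permeabilised 1 h (PBS, 0.1% Triton X-100, 0.1% BSA) and stained 30 min with Alexa Fluor 488 phallotoxin, with DAPI counterstain. Confocal imaging (488/543 nm excitation); fluorescence intensity expressed as % of untreated control.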

[4] = tested on: SKBR3 breast cancer cells; assay: Adhesion assay, SKBR3 cells to Matrigel-coated surface; format: cell-based, human; conditions: at 100 μM
Procedure, shortened: (§1)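 Wells coated with 12% (v/v) Matrigel for 1 h at 37 °C, washed with 0.1% BSA-RPMI, then blocked with 0.5% BSA-RPMI for 60 min. Cells were pretreated with test compound for 60 min at 37 °C, seeded at 2 × 10^4 per well, and left to adhere for 30 min. Adherent cells were fixed in formalin, stained with crystal violet and solubilised in 2% SDS; A570 read. Mean ± SD, n = 3.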

[5] = tested on: 4T1 metastatic breast cancer cells; assay: Adhesion assay, 4T1 cells to Matrigel-coated surface; format: cell-based, mouse; conditions: read-out: IC50, inhibition of 4T1 cell adhesion
[6] = tested on: MCF-7 breast cancer cells; assay: Adhesion assay, MCF-7 cells to Matrigel-coated surface; format: cell-based, human; conditions: at 100 μM
Procedure, shortened: as §1

## Cc1c(C)c2c(c(C)c1OC(=O)CCC(=O)O)CC[C@](C)(CCCC(C)CCCC(C)C)O2 (stereo partly shown) [Compound 2]
[1]; 5 μM
  FAK degradation (Western blotting): less evident or not appreciable
4T1 cells [2]; at 5 μM
  inhibition of serum-induced 4T1 cell migration: little effect

## Cc1c(C)c2c(c(C)c1OCC(=O)O)CC[C@](C)(/C=C/CC(C)CCCC(C)C)O2 (stereo partly shown) [Compound 5, [2-(4,8-Dimethyl-non-1-enyl)-2,5,7,8-tetramethyl-chroman-6-yloxy]-acetic acid]
[1]; 2.5 μM
  effect on focal adhesion sites (anti-FAK immunostaining): loss of focal adhesion sites
[1]; 5 μM
  FAK degradation (Western blotting): induced FAK degradation
4T1 cells [2]; at 5 μM
  inhibition of serum-induced 4T1 cell migration: effective in inhibiting cell migration
4T1 cells [3]; 5 μM
  effect on actin stress fiber and lamellipodia formation: rapid dissolution of stress fiber and impairment of lamellipodia formation

## Cc1c(C)c2c(c(C)c1OC(=O)CCC(=O)O)CC[C@](C)(/C=C/CC(C)CCCC(C)C)O2 (stereo partly shown) [Compound 4, Succinic acid mono-[2-(4,8-dimethyl-non-1-enyl)-2,5,7,8-tetramethyl-chroman-6-yl] ester]
4T1 cells [2]; at 5 μM
  inhibition of serum-induced 4T1 cell migration: effective in inhibiting cell migration

## α-tocopheryl succinate [Compound 1, reference compound]
[1]; 5 μM
  FAK degradation (Western blotting): less evident or not appreciable
[1]; 5 μM, negative control
  effect on focal adhesion sites (anti-FAK immunostaining): typical punctate pattern
4T1 cells [2]; at 50 μM
  inhibition of serum-induced 4T1 cell migration: little effect
[4]
  suppression of SKBR3 cell adhesion: ineffective
[5]
  pIC50: 5.00
4T1 cells [3]; 50 μM
  effect on actin stress fiber: remained largely intact
[6]
  suppression of MCF-7 cell adhesion: ineffective

## Cc1c(C)c2c(c(C)c1OCC(=O)O)CC[C@](C)(CCCC(C)CCCC(C)C)O2 (stereo partly shown) [Compound 6, [2-(4,8-Dimethyl-nonyl)-2,5,7,8-tetramethyl-chroman-6-yloxy]-acetic acid]
4T1 cells [2]; at 5 μM
  inhibition of serum-induced 4T1 cell migration: effective in inhibiting cell migration
4T1 cells [3]; 10 μM
  effect on actin stress fiber and lamellipodia formation: rapid dissolution of stress fiber and impairment of lamellipodia formation
